Compound activity deposited in PubChem BioAssay by several laboratories.
The list is not random: actives were taken first. Their share in the collection is about 2.4%.
M18AAP inhibitor: PfM18AAP inhibitors, malaria aminopeptidase, primary screen, biochemical, QFRET, recombinant enzyme; M18 aspartyl aminopeptidase (Plasmodium falciparum 3D7); H-Glu-NHMec fluorogenic cleavage; inhibition, % at 7.35 µM; actives 1.2% (n = 290,000);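 active = inhibition above the campaign mean inhibition over all tested compounds plus 3 SD, cut at about 28% in these data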;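 also: 0% = plate median of test compound wells and 100% = 2 mM ZnCl2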
HKDC1 inhibitor: HKDC1 hexokinase inhibitors, primary screen, biochemical, fluorescence, uHTS. Q2TB90. recombinant HKDC1, G6PDH/diaphorase resazurin coupled fluorescence. inhibition, % at 20 µM. actives 0.16% (n = 340,000). AID 493160, 2011;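 active = inhibition above about 35% when tested at 20 µM, limit read from the data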;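 also: plate controls were DMSO wells with enzyme for no effect and DMSO wells lacking enzyme for full effect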
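Test system: HK5 enzyme. Quantity: 5 µg/mL HK5 final. Reagent: glucose and ATP substrates. Schedule: 90 min reaction incubation at room temperature, dark. Technique: resazurin-to-resorufin fluorescence via G6PDH and diaphorase coupling, 525/613 nm. Control set: DMSO wells with and without enzyme mix.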
A3G deaminase: APOBEC3G DNA deaminase inhibitors, primary screen, biochemical, fluorescence, single-stranded DNA substrate, uHTS. inhibition, % at 20 µM. actives 0.28% (n = 330,000). recombinant A3G, ssDNA deamination FAM/TAMRA fluorescence;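 active = inhibition of at least 40% at 20 µM, with no more than 30% in the related APOBEC3A deaminase screen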;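 also: plate controls were DMSO wells with A3G for no effect and wells lacking A3G enzyme for full effect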
APOBEC3A inh: APOBEC3A ssDNA deaminase inhibitors, primary screen, selectivity assay for APOBEC3G inhibitor project, biochemical, FAM/TAMRA oligo cleavage fluorescence; DNA dC->dU-editing enzyme APOBEC-3A (Homo sapiens), P31941; recombinant A3A, FAM/TAMRA ssDNA deamination fluorescence; inhibition, % at 20 µM; actives 0.41% (n = 330,000); AID 493011, 2011;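 active = at least 40% inhibition at 20 µM here, with at most 30% in a related deaminase screen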;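 also: plate controls were A3A with DMSO for no effect and wells lacking A3A enzyme for full effect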
UBC9 SUMO inh: inhibitors of in vitro SUMOylation cascade, primary screen, biochemical, HTRF, uHTS | HTRF SUMOylation assay, SAE1/SAE2 + UBC9 | inhibition, % at 35 µM | actives 0.36% (n = 290,000) | AID 2006, 2009 | SUMO-conjugating enzyme UBC9 (Homo sapiens), P63279; in the data active = inhibition above about 50%, passing the limit was not always enough
Target sequence (P63279 whole entry, looked up): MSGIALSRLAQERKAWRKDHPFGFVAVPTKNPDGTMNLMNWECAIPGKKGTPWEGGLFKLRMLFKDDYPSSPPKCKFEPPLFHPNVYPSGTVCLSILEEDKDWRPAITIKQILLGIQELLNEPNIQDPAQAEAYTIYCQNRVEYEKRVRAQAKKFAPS
PfG6PD inh: PfG6PD enzyme inhibitors, primary screen, biochemical, fluorescence intensity, uHTS | PfGluPho enzyme, NADPH resazurin-diaphorase fluorescence | actives 0.78% (n = 350,000) | AID 504690, 2011 | glucose-6-phosphate dehydrogenase-6-phosphogluconolactonase (Plasmodium falciparum 3D7) | inhibition, % at 20 µM;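 active = inhibition reaching at least a set limit at 20 µM in the primary screen, cut at about 59% in these data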;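 also: 0% = DMSO wells with substrate and 100% = DMSO wells lacking glucose-6-phosphate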
APOBEC3G confirm: APOBEC3G deaminase inhibitor retest, confirmation, biochemical, fluorescence, single-stranded DNA substrate, single concentration; shares compounds with A3G deaminase; recombinant A3G ssDNA deaminase, UDG/FAM-TAMRA fluorescence; inhibition, % at 20 µM; actives 72% (n = 890); AID 493152, 2011;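 active = inhibition reaching a set limit in any replicate at 20 µM, the limit being 80% of the first screen's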
UDG A3G counter: E. coli UDG inhibitors, confirmation, counter-screen for APOBEC3G inhibitor project, biochemical, single concentration, fluorescence, FAM/TAMRA oligo | shares compounds with A3G deaminase | UDG counterscreen | inhibition, % at 20 µM | 710 tested, under 10 active | AID 504715, 2011;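 active = compounds giving 40% or more inhibition at 20 µM in any one of the three replicates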;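 also: plate controls were DMSO wells with UDG and oligo for no effect and DMSO wells lacking both for full effect; inhibitors lower the FAM signal released by uracil excision and alkaline cleavage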
Target sequence (P12295 whole entry, looked up): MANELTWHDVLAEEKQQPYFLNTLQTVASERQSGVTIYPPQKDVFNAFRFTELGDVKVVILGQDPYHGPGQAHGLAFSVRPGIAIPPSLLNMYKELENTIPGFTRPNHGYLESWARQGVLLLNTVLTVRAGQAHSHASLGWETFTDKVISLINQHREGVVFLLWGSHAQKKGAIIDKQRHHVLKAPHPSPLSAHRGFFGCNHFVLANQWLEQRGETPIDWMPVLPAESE
Active calls of the source: *; . = not tested or not shown.

SMILES	M18AAP inhibitor	HKDC1 inhibitor	A3G deaminase	APOBEC3A inh	UBC9 SUMO inh	PfG6PD inh	APOBEC3G confirm	UDG A3G counter
Cc1cc(OCC(=O)NCCN2CCOCC2)cc(C)c1Cl	1	-4	79*	-5	-21	-21	-12	-1
CC(=O)NC(=O)c1nnn(Cc2ccccc2)c1NC(C)=O	-8	0	-10	-4	-8	-2	.	.
O=C(O)C1CC(c2ccc(F)cc2)=NO1 (stereo unspecified)	-3	3	74*	23	17	-2	73*	3
CCOC(=O)c1c[nH]c2c(C)ccc(Cl)c2c1=O	-4	-14	2	1	12	6	.	.
C=C(C)C(=O)Nc1cccc(C2=NOC3(C2)C[C@@H](C(N)=O)N(C(=O)[C@H]2CCC(=O)N2)C3)c1 (stereo partly specified)	.	-3	43*	4	5	6	46*	-5
CC(NC(=O)CCNC(=O)c1ccc(Br)cc1)c1ccc(S(N)(=O)=O)cc1 (stereo unspecified)	.	0	-7	0	.	-36	.	.
S=c1[nH]nc(-c2ccco2)n1C1CCCCC1	14	-3	44*	-2	2	48	84*	0
Cc1cccc(-n2ccnc2SCC(=O)Nc2nnc(C)s2)c1	-1	2	49*	-2	-6	-12	-5	-4
Cc1cc(-c2n[nH]c(=S)n2CC(C)C)cs1	26	-7	49*	1	16	42	66*	-5
COc1ccc(CCN=C(N)NS(=O)(=O)c2cccs2)cc1OC	3	-5	-5	-2	-2	-8	.	.
O=C(NCCCc1ccccc1)[C@@H]1Cc2ccccc2CN1	2	1	62*	-6	-7	-12	20*	5
CCOC(=O)C1=C(C)N(c2ccccc2)C(=O)/C1=C\c1ccc(O)c(OC)c1	6	12	66*	5	-17	34	3	.
O=C(NCCN1Cc2ccccc2C1=O)c1cccs1	-4	-2	-1	1	0	7	.	.
Cc1ccc(COc2ccc(/C=N/O)cc2)cc1	-4	-8	-6	-2	-18	-8	.	.
CN1CCC(N(C)S(=O)(=O)c2ccc(NC(=O)COc3cccc(Cl)c3)cc2)CC1	.	-4	-8	-3	.	-3	.	.
O=C(Nc1ccc(Cl)cc1Cl)c1cccc(N2C(=O)C=CC2=O)c1	.	-7	53*	8	.	113*	59*	-3
O=C(Nc1nnc(COc2ccc(Cl)cc2)s1)C1CCCO1 (stereo unspecified)	0	-1	45*	0	0	54	21*	-2
COc1ccc(NC(=O)Nc2ccc(C(=O)N3CCOCC3)cc2)cc1OC	-5	2	-4	5	17	0	.	.
CC(/C=N/n1c(-c2cccnc2)n[nH]c1=S)=C\c1ccco1	12	8	71*	15	27	23	70*	-2
COc1ccc(Cc2n[nH]c(=S)n2C)cc1Br	13	-5	42*	-1	-5	6	54*	1
S=c1[nH]nc(Nc2ccccc2Cl)s1	13	5	45*	-8	-5	31	66*	1
